# From publication PMC6452901 (Nature biomedical engineering, 2019)
# Legend:
# [1] = system: skin allograft (BALB/c donor); experiment: Skin allograft rejection under tacrolimus immunosuppression; type: in vivo, C57BL/6 mice; conditions: 2 mg/kg I.P.; treated PODs 7, 12 n = 6; untreated POD 7 n = 8
# How it was run: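 Allograft recipients received tacrolimus 2 mg/kg i.p. or saline daily from POD −1 to POD 7, plus doses on PODs 9 and 11. FITC-labelled nanosensors (10 nmol by peptide) were given before transplant (POD −4) and on PODs 7 and 12, followed by 90-min urine collection. Urinary FITC was bead-purified with anti-FITC, converted to percent injected dose, and expressed as fold over pre-transplant; unpaired two-sided t-test.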
# Immunogenicity study = type: in vivo, C57BL/6 mice; conditions: 10 nmol I.P., with or without complete Freund's adjuvant, total serum IgG, n = 3
# How it was run: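 On day 0, C57BL/6 mice received a single i.p. dose in one of five arms: free GzmB substrate peptide (10 nmol), nanosensors (10 nmol by peptide), nanosensors plus complete Freund's adjuvant, chicken ovalbumin (100 μg) plus CFA, or saline. Serum came from retro-orbital blood, was spun at 3,500 G for 5 min and stored at −80°C. Total IgG was then quantified by immunoassay.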
# [2] = Clearance of residual urine fluorescence after a single injection; type: in vivo, mice; conditions: n = 3
# [3] = system: membrane attack complex (MAC); experiment: ELISA of membrane attack complex; set-up: species or system human; conditions: serum samples, MicroVue CH50 Eq EIA, after 1 hour, n = 3
# How it was run: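 Human control serum was mixed with activity nanosensors, and complement was triggered with heat-aggregated gamma globulin. Fluorescence was read for 1 h, then supernatants were assayed for membrane attack complex by CH50-equivalent EIA, which is proportional to CH50 U. Data are means ± s.e.m., n = 3, compared by one-way ANOVA with Tukey post-test.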
# GzmB [4] = target: T1, GzmB (Mus musculus, UniProt P04187); experiment: Tracking of cleaved fragments after in vivo GzmB cleavage; set-up: species or system C57BL/6 mice; conditions: POD 7, VT750-labelled, 10 nmol by peptides, 90 minutes post administration, tissue homogenates
# T1 sequence (P04187 21-247): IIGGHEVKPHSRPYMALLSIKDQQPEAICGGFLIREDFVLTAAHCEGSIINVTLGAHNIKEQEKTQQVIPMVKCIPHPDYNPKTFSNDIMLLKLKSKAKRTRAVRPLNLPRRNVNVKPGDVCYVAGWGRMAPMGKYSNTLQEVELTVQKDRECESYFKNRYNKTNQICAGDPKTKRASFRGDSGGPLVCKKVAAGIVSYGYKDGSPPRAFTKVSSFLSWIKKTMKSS
# murine Granzyme B = target: T2, murine Granzyme B (Mus musculus, UniProt P04187); experiment: In vitro protease cleavage assay of nanosensors with recombinant GzmB; type: biochemical
# T2 sequence (P04187 21-247): T1 sequence (P04187 21-247)
# How it was run: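 Candidate GzmB substrates (6–12-mer, Ile at P4, Asp at P1) were conjugated to iron-oxide nanoparticles. They were incubated with recombinant GzmB in PBS + 1% BSA at 37 °C with fluorescence monitoring. Fluorescence traces were fitted to compare initial cleavage velocities.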
# [5] = system: skin allograft and isograft; type: in vivo, C57BL/6 mice; conditions: POD 7 (peak), i.v., surface-labeled, mice with both grafts, n = 5
# [6] = system: GzmB activity in skin allograft; experiment: Urinary prediction of acute rejection in skin graft mice; type: in vivo, C57BL/6 mice; conditions: FITC-labelled, 10 nmol by peptides, urine collected for 90 minutes, n = 6
# How it was run: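 This was a paired design in C57BL/6 recipients of BALB/c tail-skin grafts. FITC-labelled nanosensors (10 nmol by peptide) were dosed at POD −4 and at post-transplant days, and mice voided over plates for 90 min. Urinary FITC was captured on anti-FITC magnetic beads and quantified against a free-FITC ladder. Values were volume-normalised to percent injected dose, scaled to pre-transplant mean and variance; one-way ANOVA with Dunnett post-test.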
# GzmB [7] = target: T1, GzmB; experiment: In vivo GzmB activity imaging with NIR activatable probe; set-up: species or system C57BL/6 mice; conditions: 10 nmol by peptide, organs excised at 24 hours
compound,measurement,setting,value
C=CC[C@@H]1/C=C(\C)C[C@H](C)C[C@H](OC)[C@H]2O[C@@](O)(C(=O)C(=O)N3CCCC[C@H]3C(=O)O[C@H](/C(C)=C/[C@@H]3CC[C@@H](O)[C@H](OC)C3)[C@H](C)[C@@H](O)CC1=O)[C@H](C)C[C@@H]2OC [Tacrolimus],nanosensor urine signals of treated versus untreated allograft mice,[1],blunted compared to untreated mice
(FITC)AIEFDSGc [activity nanosensors],induction of neutralizing antibodies,Immunogenicity study,do not induce neutralizing antibodies
same,time to full clearance of residual urinary fluorescence,[2],≤ 2 days
same,MAC formation (complement activation by a foreign surface),[3],no elevation in MAC formation
same,"fluorescence in kidneys, allograft compared to isograft mice",GzmB [4],3 fold
same,activation (fluorescence) in samples that contained recombinant GzmB,"murine Granzyme B; saline, plasma or serum samples spiked with GzmB, 6 nM by NP, 300 nM by peptide, 37 °C, 60 minutes",markedly activated
same,signal increase in skin allograft over skin isograft,[5],4 fold
same,post-graft urine signals from allograft recipients versus pre-graft baseline,[6],significantly elevated as early as POD 5
AIEFD|SG,initial cleavage velocity by recombinant GzmB,"murine Granzyme B; library of 13 candidate substrates conjugated to IONPs, n = 4",highest initial cleavage velocity
kGGsIEFDSGGGs{PRA}c [activatable probe],"probe activation in tissues, allograft versus isograft mice",GzmB [7],significantly increased in allograft skin but statistically equivalent in all major organs
